Here are results for seven molecules from ChEMBL document CHEMBL1125701 (J Med Chem, 1991).

The target in assay [1] is Mu-type opioid receptor (Cavia porcellus) (UniProt P97266).
Assay [2] deals with Kappa-type opioid receptor (Cavia porcellus) (UniProt P41144).
Assay [3] shares this target. Briefly: Selectivity ratio is IC50 value of opioid receptor kappa to that of delta-opioid receptor.
The target is the same in assay [4]. Kind of assay: Selectivity ratio is Ki value of opioid receptor kappa to that of delta-opioid receptor.
Assay [5] has as its target Mu-type opioid receptor (Cavia porcellus) (UniProt P97266). Kind of assay: Antagonistic potency at opioid receptor mu (200 nM) (Ke =IC50 in the presence of antagonist divided by the control IC50 value). Type of assay: functional. A digest of the protocol: (§1)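 Electrically stimulated guinea pig ileal longitudinal muscle, μ agonist morphine. The antagonist was preincubated for 15 min before agonist testing. Agonist IC50 was measured with and without antagonist on the same preparation. IC50 ratio = IC50 with antagonist / control IC50. Ke = [antagonist]/(IC50 ratio − 1).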

The target of assay [6] is Kappa-type opioid receptor (Cavia porcellus) (UniProt P41144). Briefly: Antagonistic potency at opioid receptor kappa (200 nM) (Ke =IC50 in the presence of antagonist divided by the control IC50 value). Format: functional. A digest of the protocol: (§2)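 Electrically stimulated guinea pig ileal longitudinal muscle, κ agonist ethylketazocine. The antagonist was preincubated for 15 min before agonist testing. Agonist IC50 was measured with and without antagonist on the same preparation. IC50 ratio = IC50 with antagonist / control IC50. Ke = [antagonist]/(IC50 ratio − 1).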

Assay [7] deals with Kappa-type opioid receptor (Cavia porcellus, UniProt P41144). Kind of assay: Compound was evaluated for the binding affinity to opioid receptor kappa using [3H]-EK as radioligand in guinea pig brain membrane. Type of assay: cell membranes. A digest of the protocol:
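Radioligand displacement in guinea pig brain membranes, modified from an earlier published method. [3H]EK was used with 1 μM DAMGO present to block μ sites.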

For a further assay, the target named is Mu-type opioid receptor (Cavia porcellus, UniProt P97266). Kind of assay: Compound was evaluated for the binding affinity to Opioid receptor mu using [3H]DAMGO as radioligand in guinea pig brain membrane. Type of assay: cell membranes.
Assay [8] concerns the target Mu-type opioid receptor (Cavia porcellus) (UniProt P97266). Kind of assay: Selectivity ratio is IC50 value of mu-opioid receptor to that of delta-opioid receptor.
In assay [9] the target is Delta-type opioid receptor (Mus musculus) (UniProt P32300). Briefly: Antagonistic potency at opioid receptor delta (200 nM) (Ke =IC50 in the presence of antagonist divided by the control IC50 value). Format: functional. A digest of the protocol: (§3)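 Electrically stimulated mouse vas deferens preparation, δ agonist DADLE. The antagonist was incubated with the tissue for 15 min before agonist testing. DADLE IC50 was measured with and without antagonist on the same preparation. IC50 ratio = IC50 with antagonist / control IC50. Ke = [antagonist]/(IC50 ratio − 1).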

Assay [10] concerns the target Mu-type opioid receptor (Cavia porcellus) (UniProt P97266). Briefly: Selectivity ratio is Ki value of mu-opioid receptor to that of delta-opioid receptor.
Assay [11] addresses Kappa-type opioid receptor (Homo sapiens) (UniProt P41145). Kind of assay: Competitive inhibition of Ethylketazocine on Guinea pig ileal longitudinal muscle for the opioid receptor kappa at 200 nM. Type of assay: functional. A digest of the protocol: as §2
The target in assay [12] is Mu-type opioid receptor (Homo sapiens) (UniProt P35372). Briefly: Competitive inhibition of Morphine on Guinea pig ileal longitudinal muscle for the opioid receptor mu at 200 nM. Format: functional. An outline of the steps: as §1
Assay [13] addresses Kappa-type opioid receptor (Cavia porcellus) (UniProt P41144). Briefly: Selectivity ratio is IC50 value of opioid receptor kappa to that of opioid receptor delta.
In assay [14] the target is Delta-type opioid receptor (Mus musculus) (UniProt P32300). Kind of assay: Antagonistic potency at opioid receptor delta (100 nM) (Ke =IC50 in the presence of antagonist divided by the control IC50 value). Format: functional. An outline of the steps: as §3
Assay [15] has as its target Kappa-type opioid receptor (Homo sapiens) (UniProt P41145). The settings on record: 100 nM.
For assay [16], the target named is Mu-type opioid receptor (Homo sapiens) (UniProt P35372). As to conditions: 100 nM.
Assay [17] addresses Delta-type opioid receptor (Mus musculus) (UniProt P32300). Briefly: Antagonistic potency at opioid receptor delta (20 nM) (Ke =IC50 in the presence of antagonist divided by the control IC50 value). Format: functional. An outline of the steps: as §3
The target of assay [18] is Kappa-type opioid receptor (Cavia porcellus) (UniProt P41144). Briefly: Antagonistic potency at opioid receptor kappa (20 nM) (Ke =IC50 in the presence of antagonist divided by the control IC50 value). Type of assay: functional. A digest of the protocol:
as §2

Assay [19] has as its target Kappa-type opioid receptor (Homo sapiens) (UniProt P41145). Briefly: Competitive inhibition of Ethylketazocine on Guinea pig ileal longitudinal muscle for the opioid receptor kappa at 20 nM. Type of assay: functional. An outline of the steps:
as §2

For the molecule `Cn1c2c(c3c1[C@@H]1Oc4c(O)ccc5c4[C@@]14CCN(CC1CC1)[C@H](C5)[C@]4(O)C3)CCCC2`, the figures for the Ke in [1] and in [2] were 158 and 254, respectively.

For the molecule `Oc1ccc2c3c1O[C@H]1C(c4c[nH]c5ccccc45)=CC[C@@]4(O)[C@@H](C2)N(CC2CC2)CC[C@]314`, the Ratio in assay [3] was 0.16; in assay [4], 6; in [8] it was 0.21; in assay [10], 0.6. Besides, the Ke in assay [5] is 1.1; in assay [6], 0.83; in assay [9], 5.1. The Ki (usually a measure of affinity in units of concentration, obtained from inhibition or displacement) in assay [7] came to 6.2 nM; on Mu-type opioid receptor it was 0.63 nM. In addition, the IC50 ratio in [11] amounted to 243; in [12] it was 189.

Consider `Oc1ccc2c3c1O[C@H]1c4nc5ccccc5cc4C[C@@]4(O)[C@@H](C2)N(CC2CC2)CC[C@]314`, for which the Ratio in [13] was determined as 8; in assay [8], 6. Moreover, the Ke in assay [14] is 1.9; in assay [1] it was 11; in assay [2] it was 15.4. The IC50 ratio in [15] was 7.5; in assay [16], 9.9.

`Oc1ccc2c3c1O[C@H]1c4nc5ccccc5nc4C[C@@]4(O)[C@@H](C2)N(CC2CC2)CC[C@]314`: the Ratio is 5 in assay [13], 227 in assay [4], 3 in assay [8] and 9 in [10]. Also, the Ke in assay [5] came out at 5.5; in assay [6] it was 10; in assay [17], 1.9. The IC50 ratio was 21 in assay [11] and 37 in [12].

Regarding `Oc1ccc2c3c1O[C@H]1C(c4ccc[nH]4)=CC[C@@]4(O)[C@@H](C2)N(CC2CC2)CC[C@]314`, the Ratio in assay [13] was 0.03. For the same molecule, the Ke in [18] was found to be 0.23; in assay [14], 8.2. Also, in [19], the IC50 ratio stood at 89.

In the case of `Oc1ccc2c3c1O[C@H]1C(c4ccccc4)=CC[C@@]4(O)[C@@H](C2)N(CC2CC2)CC[C@]314`, the Ke in assay [14] was found to be 13.5; in [1] it was 0.68; in [2], 1.7. For the same molecule, the IC50 ratio in [16] was determined as 148.

In the case of `Oc1ccc2c3c1O[C@H]1c4oc5ccccc5c4C[C@@]4(O)[C@@H](C2)N(CC2CC2)CC[C@]314`, the Ke in assay [5] came out at 27; in assay [6] it was 48; in assay [17], 0.27.
